These results are taken from ChEMBL document CHEMBL3593197, “Development of novel DIF-1 derivatives that selectively suppress innate immune responses” (Bioorg Med Chem, 2015).

By IC50 is commonly meant the concentration that inhibits the measured activity by half. By CC50 is commonly meant the concentration that lowers cell viability or growth by half.

Data set [1] has as its system Drosophila. In words: Immunosuppressive activity in Drosophila S2 cells expressing att-luc reporter gene assessed as inhibition of peptidoglycan-induced attacin production pre-treated for 1.5 hrs before peptidoglycan stimulation for 8 hrs by luciferase reporter gene assay. In kind it is functional. The method, boiled down:
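S2 cells stably carrying an attacin-promoter luciferase reporter were pre-treated with a concentration series of compound for 1.5 h. They were then stimulated with 100 ng/mL peptidoglycan. After 8 h, cells were lysed and luciferase luminescence was read. IC50 is the concentration lowering signal to 50% of the peptidoglycan-only control. Mean ± SD of four independent experiments.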
For orientation: A reporter such as luciferase makes a cellular process visible.

Data set [2] is described as follows: Cytotoxicity against Drosophila S2 assessed as reduction in cell proliferation by WST8 assay. Conditions: Drosophila S2 cells. The method, boiled down:
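S2 cells exposed to a concentration series of compound for 24 h; proliferation read by colorimetric WST-8 conversion. CC50 is the concentration reducing proliferation to 50% of DMSO control. Mean ± SD of four independent experiments.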
A general note: Tetrazolium assays rely on reduction of a dye to a coloured formazan, in cell work by metabolically active cells.

Data set [3] deals with Drosophila. In words: Selectivity index, ratio of CC50 for Drosophila S2 by WST8 assay to IC50 for immunosuppressive activity in Drosophila S2 cells expressing att-luc reporter gene assessed as inhibition of attacin production. In kind it is functional. In a few lines: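 The ratio is CC50 divided by IC50. CC50 comes from 24 h WST-8 proliferation of S2 cells, relative to DMSO. IC50 comes from 8 h luciferase signal in peptidoglycan-stimulated (100 ng/mL) S2 att-luc reporter cells pre-treated 1.5 h. Both were derived from concentration series.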

The test system of data set [4] is Jurkat. In words: Immunosuppressive activity in human Jurkat cells assessed as inhibition of ConA-induced IL2 production at 5 uM pre-treated for 30 mins before ConA stimulation for 12 hrs by immunoassay. Format: functional, cell-based. In a few lines:
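ConA was added to a final 25 µg/mL and cells were incubated a further 12 h. Secreted IL-2 in the culture medium was quantified by anti-human IL-2 sandwich immunoassay, in duplicate wells. Mean ± SD of three independent experiments.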

The test system of data set [5] is Jurkat. Nature of the data set: Cytotoxicity against human Jurkat cells assessed as reduction in cell viability at 5 uM by MTT assay. In kind it is cell-based. The method, boiled down: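 Jurkat cells pre-incubated 30 min with 5 µM compound or 0.1% DMSO vehicle, then incubated under the same conditions as the IL-2 assay (ConA added, 12 h). Viable cells were measured by MTT assay as percent of control. Mean ± SD of three independent experiments.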

SMILES strings stand for the structures. The source made the active and inactive calls. No cut-off for these calls is given here.

Consider `CCCCCC(=O)c1c(O)c(Br)c(OC)c(Br)c1O`, for which, in the data set on Drosophila [1], the IC50 was found to be 3.7 µM. Besides, the CC50 in data set [2] worked out at 12.9 µM. Further, in the data set with Drosophila [3], the “Ratio CC50/IC50” value was 3.5.
Regarding `CCCCCCCC(=O)c1c(O)c(Cl)c(O)c(Cl)c1O`, the inhibition entry with Jurkat [4] is “Active”. Moreover, the IC50 in the data set on Drosophila [1] came to 3.7 µM. Also, the CC50 in data set [2] was found to be 88.5 µM. For the same molecule, the “Ratio CC50/IC50” value with Drosophila [3] was 23.9. In addition, the Activity result in the data set with Jurkat [5] is on record as “Non-toxic”.
On to `CCCCCCCC(=O)c1c(OC)c(Cl)c(OC)c(Cl)c1OC`, for which the IC50 in the data set with Drosophila [1] stood at 15.3 µM. The CC50 in data set [2] stood at 51.4 µM. Also, the “Ratio CC50/IC50” value in the data set with Drosophila [3] was 3.4.
Turning to `CCCCCC(=O)c1c(O)c(Cl)c(OC)c(Cl)c1O`, in the data set on Drosophila [1], the IC50 is 4.6 µM and the inhibition result was “Dose-dependent effect”. In addition, the CC50 in data set [2] was found to be 22.5 µM. Moreover, the “Ratio CC50/IC50” value with Drosophila [3] was 4.9.
Take `CCCCCCCCC(=O)c1c(O)c(Cl)c(O)c(Cl)c1O`: the IC50 in the data set with Drosophila [1] was determined as 6.5 µM. Moreover, the CC50 in data set [2] came out at 82.8 µM. Further, the “Ratio CC50/IC50” value with Drosophila [3] came to 12.7.
For `CCCCCC(=O)c1c(O)c(Cl)c(O)c(Cl)c1O`, in the data set with Drosophila [1], the IC50 worked out at 9.9 µM. Also, the CC50 in data set [2] was 102 µM. Besides, the “Ratio CC50/IC50” value in the data set on Drosophila [3] was 10.3.
Regarding `CCCC(=O)c1c(O)c(Cl)c(O)c(Cl)c1O`, in the data set with Drosophila [1], the IC50 came out at 21.5 µM. Moreover, the CC50 in data set [2] is above 100 µM. The “Ratio CC50/IC50” value in the data set on Drosophila [3] is on record as above 4.7.
Take `CCCC(=O)c1c(OC)c(Cl)c(OC)c(Cl)c1OC`: the IC50 with Drosophila [1] amounted to 20.8 µM. Besides, the CC50 in data set [2] turned out to be 144 µM. Besides, in the data set with Drosophila [3], the “Ratio CC50/IC50” value turned out to be 6.9.
In the case of `CCCCCCC(=O)c1c(OC)c(Cl)c(OC)c(Cl)c1OC`, the inhibition entry in the data set on Jurkat [4] was “Active”. In addition, in the data set with Drosophila [1], the IC50 turned out to be 16.8 µM. For the same molecule, in data set [2], the CC50 came out at 140 µM. In addition, the “Ratio CC50/IC50” value in the data set with Drosophila [3] is 8.3. Also, the Activity entry with Jurkat [5] is “Non-toxic”.
Take `CCCCCCc1c(O)c(Cl)c(OC)c(Cl)c1O`: the IC50 in the data set with Drosophila [1] was 58.6 µM. Further, the CC50 in data set [2] was above 100 µM. Also, in the data set on Drosophila [3], the “Ratio CC50/IC50” value is on record as above 1.7.
As to `CCCCC(=O)c1c(OC)c(Cl)c(OC)c(Cl)c1OC`, the IC50 in the data set on Drosophila [1] came to 23.5 µM. In addition, the CC50 in data set [2] stood at 149 µM. For the same molecule, the “Ratio CC50/IC50” value in the data set with Drosophila [3] was 6.3.
With `CCCCCC(=O)c1c(O)c(Cl)c(C)c(Cl)c1O`, the IC50 in the data set on Drosophila [1] stood at 3.8 µM. Besides, the CC50 in data set [2] came out at 13.8 µM. Further, the “Ratio CC50/IC50” value with Drosophila [3] is 3.6.
The like results for `CCCCCC(=O)c1c(OC)c(Cl)c(OC)c(Cl)c1OC` were, in that order, 18.9 µM, 148 µM and 7.8.
Consider `CCCCCC(=O)c1c(O)cc(OC)c(Cl)c1O`, for which the IC50 with Drosophila [1] turned out to be 4.6 µM. For the same molecule, in data set [2], the CC50 worked out at 8.7 µM. Moreover, in the data set on Drosophila [3], the “Ratio CC50/IC50” value worked out at 1.9.
